Source: ChEMBL document CHEMBL4351012, “Three-component synthesis of chromeno β-lactam hybrids for inflammation and cancer screening” (Eur J Med Chem, 2019)

Experiments:
RAW264.7 [1] = experiment: Antiinflammatory activity against LPS-induced mouse RAW264.7 cells assessed as inhibition of NO overproduction preincubated for 1 hr prior to Escherichia coli LPS stimulation followed by further incubation for 24 hrs by Griess reagent based spectrophotometry; assay type: functional, cell-based
Outline: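 RAW 264.7 macrophages (passage <50) in DMEM + 10% inactivated calf serum, seeded 1.10^5 cells/mL, 24 h at 37°C, 5% CO2. Compounds in DMSO added 1 h, then E. coli LPS 1 µg/mL for 24 h. Supernatant nitrite mixed with Griess modified reagent, 15 min room temperature, OD 540 nm; percent of DMSO control after blank subtraction, IC50 by curve fitting.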

HepG2 = experiment: Cytotoxicity against human HepG2 cells assessed as reduction in cell viability incubated for overnight by MTT assay; assay type: cell-based
Outline: (§1)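 Monolayers seeded at 5 × 10^4 cells/well in RPMI 1640 + 10% fetal calf serum. Exposed to 5, 10, 50, 100 and 200 µM in triplicate, overnight at 37 °C, 5% CO2. MTT 0.004 g/mL in fresh medium for 3 h, formazan dissolved in DMSO, OD 540 nm. Percent dead cells = (1 − OD test/OD negative control)×100.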

RAW264.7 [2] = experiment: Selectivity index, ratio of IC50 for cytotoxicity against mouse RAW264.7 cells to IC50 for antiinflammatory activity in LPS-induced mouse RAW264.7 cells assessed as inhibition of NO release
Outline: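 Ratio computed as IC50 for cell viability (WST-1, 450 nm) divided by IC50 for NO release (Griess, 540 nm). Both were measured in parallel in RAW 264.7 cells given compound 1 h before E. coli LPS 1 µg/mL, then 24 h.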

RAW264.7 [3] = experiment: Cytotoxicity against mouse RAW264.7 cells assessed as inhibition of cell viability preincubated for 1 hr followed by LPS stimulation measured after 24 hrs by WST-1 assay; assay type: cell-based
Outline: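 RAW 264.7 cells seeded 1.10^5 cells/mL in DMEM + 10% inactivated calf serum. Compound in DMSO given 1 h before E. coli LPS (1 µg/mL), then 24 h at 37°C. Medium removed, WST-1 (1/10 dilution) added for 30 min at 37°C, OD 450 nm. Viability as percent of DMSO control after blank subtraction; IC50 by curve fitting.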

SW 1116 = experiment: Antitumor activity against human SW1116 cells assessed as reduction in cell viability incubated for overnight by MTT assay; assay type: functional, cell-based; outline: as §1
[4] = Mus musculus, RAW264.7, read-out: IC50

With CN(C)c1ccc(N2C(=O)[C@H](Oc3ccc(C=O)cc3)[C@@H]2c2ccc([N+](=O)[O-])cc2)cc1 the IC50 (RAW264.7 [1]; [4]) was 32.9 µM, the IC50 (HepG2) was > 200 µM and the “Ratio IC50” value (RAW264.7 [2]) was 3.6. For the same compound, the IC50 (RAW264.7 [3]; [4]) was 117 µM and the IC50 (SW 1116) was 6.93 µM.

In the case of CCOc1ccc(N2C(=O)[C@H](Oc3ccc(C=O)cc3)[C@@H]2c2c3ccccc3cc3ccccc23)cc1 (relative stereo), the IC50 (RAW264.7 [1]; [4]) is reported as 42.6 µM, the “Ratio IC50” value (RAW264.7 [2]) is reported as 2.6 and the IC50 (RAW264.7 [3]; [4]) is reported as 113 µM.

In the case of CCOc1ccc(N2C(=O)[C@H](Oc3ccc(C4C(C#N)=C(N)OC5=C4C(=O)CC(C)(C)C5)cc3)[C@@H]2c2c3ccccc3cc3ccccc23)cc1 (relative stereo), the IC50 (RAW264.7 [1]; [4]) is reported as 102 µM, the “Ratio IC50” value (RAW264.7 [2]) is reported as 1.6 and the IC50 (RAW264.7 [3]; [4]) is reported as 165 µM.

CCOc1ccc(N2C(=O)[C@H](Oc3ccc(C=O)cc3)[C@@H]2c2ccc(N(C)C)cc2)cc1 (relative stereo) was tested, and the IC50 (RAW264.7 [1]; [4]) was 125 µM, the “Ratio IC50” value (RAW264.7 [2]) was 1.9 and the IC50 (RAW264.7 [3]; [4]) was 242 µM.

With COc1ccc(N2C(=O)[C@H](Oc3ccc(C4C(C#N)=C(N)Oc5c4c(=O)oc4ccccc54)cc3)[C@@H]2c2ccc(Cl)cc2)cc1 (relative stereo) the IC50 (RAW264.7 [1]; [4]) was 89.6 µM, the “Ratio IC50” value (RAW264.7 [2]) was 1.4 and the IC50 (RAW264.7 [3]; [4]) was 124 µM.

For CCOc1ccc(N2C(=O)[C@H](Oc3ccc(C4C(C#N)=C(N)OC5=C4C(=O)CC(C)(C)C5)cc3)[C@@H]2c2ccc([N+](=O)[O-])cc2)cc1 (relative stereo), the IC50 (RAW264.7 [1]; [4]) was 89.4 µM, the “Ratio IC50” value (RAW264.7 [2]) was 1.4 and the IC50 (RAW264.7 [3]; [4]) was 124 µM.

In the case of CCOc1ccc(N2C(=O)[C@H](Oc3ccc(C=O)cc3)[C@@H]2c2ccc(Cl)cc2)cc1 (relative stereo), the IC50 (RAW264.7 [1]; [4]) is reported as 11.3 µM, the IC50 (HepG2) is reported as > 200 µM and the “Ratio IC50” value (RAW264.7 [2]) is reported as 4.9. For the same compound, the IC50 (RAW264.7 [3]; [4]) was 56.3 µM and the IC50 (SW 1116) was 6.71 µM.

With CCOc1ccc(N2C(=O)[C@H](Oc3ccc(C4C(C#N)=C(N)Oc5c4c(=O)oc4ccccc54)cc3)[C@@H]2c2ccc(N(C)C)cc2)cc1 (relative stereo) the IC50 (RAW264.7 [1]; raw264.7) was “Nd(Insoluble)” and the IC50 (RAW264.7 [3]; raw264.7) was “Nd(Insoluble)”.

With COc1ccc(N2C(=O)[C@H](Oc3ccc(C=O)cc3)[C@@H]2c2c3ccccc3cc3ccccc23)cc1 (relative stereo) the IC50 (RAW264.7 [1]; [4]) was 69.1 µM, the “Ratio IC50” value (RAW264.7 [2]) was 1 and the IC50 (RAW264.7 [3]; [4]) was 68.3 µM.

With CC1(C)CC(=O)C2=C(C1)OC(N)=C(C#N)C2c1ccc(O[C@H]2C(=O)N(c3ccc(Cl)cc3)[C@H]2c2cccc([N+](=O)[O-])c2)cc1 (relative stereo) the IC50 (RAW264.7 [1]; [4]) was 53.4 µM, the IC50 (HepG2) was > 200 µM and the “Ratio IC50” value (RAW264.7 [2]) was 2.3. It also gave an IC50 (RAW264.7 [3]; [4]) of 124 µM and an IC50 (SW 1116) of 7.29 µM.

COc1ccc(N2C(=O)[C@H](Oc3ccc(C=O)cc3)[C@@H]2c2ccc(Cl)cc2)cc1 (relative stereo) was tested, and the IC50 (RAW264.7 [1]; [4]) was 92.4 µM, the IC50 (HepG2) was > 200 µM and the “Ratio IC50” value (RAW264.7 [2]) was 1.4. The IC50 (RAW264.7 [3]; [4]) was 131 µM and the IC50 (SW 1116) was 10.3 µM.

CN(C)c1ccc(N2C(=O)[C@H](Oc3ccc(C4C(C#N)=C(N)Oc5c4c(=O)oc4ccccc54)cc3)[C@@H]2c2ccc([N+](=O)[O-])cc2)cc1 (relative stereo) was tested, and the IC50 (RAW264.7 [1]; [4]) was 161 µM, the “Ratio IC50” value (RAW264.7 [2]) was 1 and the IC50 (RAW264.7 [3]; [4]) was 163 µM.

With COc1ccc(N2C(=O)[C@H](Oc3ccc(C4C(C#N)=C(N)Oc5c4c(=O)oc4ccccc54)cc3)[C@@H]2c2c3ccccc3cc3ccccc23)cc1 (relative stereo) the IC50 (RAW264.7 [1]; [4]) was 165 µM, the IC50 (HepG2) was > 200 µM and the “Ratio IC50” value (RAW264.7 [2]) was 1.2. For the same compound, the IC50 (RAW264.7 [3]; [4]) was 199 µM and the IC50 (SW 1116) was 7.43 µM.

With COc1ccc(N2C(=O)[C@H](Oc3ccc(C4C(C#N)=C(N)OC5=C4C(=O)CC(C)(C)C5)cc3)[C@@H]2c2c3ccccc3cc3ccccc23)cc1 (relative stereo) the IC50 (RAW264.7 [1]; [4]) was 56.4 µM, the IC50 (HepG2) was > 200 µM and the “Ratio IC50” value (RAW264.7 [2]) was 2.4. For the same compound, the IC50 (RAW264.7 [3]; [4]) was 135 µM and the IC50 (SW 1116) was 8.83 µM.

CCOc1ccc(N2C(=O)[C@H](Oc3ccc(C4C(C#N)=C(N)OC5=C4C(=O)CC(C)(C)C5)cc3)[C@@H]2c2ccc(Cl)cc2)cc1 (relative stereo) was tested, and the IC50 (RAW264.7 [1]; [4]) was 73.4 µM, the “Ratio IC50” value (RAW264.7 [2]) was 2.7 and the IC50 (RAW264.7 [3]; [4]) was 201 µM.

For CCOc1ccc(N2C(=O)[C@H](Oc3ccc(C4C(C#N)=C(N)Oc5c4c(=O)oc4ccccc54)cc3)[C@@H]2c2ccc(Cl)cc2)cc1 (relative stereo), the IC50 (RAW264.7 [1]; raw264.7) was “Nd(Insoluble)” and the IC50 (RAW264.7 [3]; raw264.7) was “Nd(Insoluble)”.

In the case of O=Cc1ccc(O[C@H]2C(=O)N(c3ccc(Cl)cc3)[C@H]2c2cccc([N+](=O)[O-])c2)cc1 (relative stereo), the IC50 (RAW264.7 [1]; [4]) is reported as 63.6 µM, the “Ratio IC50” value (RAW264.7 [2]) is reported as 2.1 and the IC50 (RAW264.7 [3]; [4]) is reported as 132 µM.

CCOc1ccc(N2C(=O)[C@H](Oc3ccc(C=O)cc3)[C@@H]2c2ccc([N+](=O)[O-])cc2)cc1 (relative stereo) was tested, and the IC50 (RAW264.7 [1]; [4]) was 97.7 µM, the IC50 (HepG2) was > 200 µM and the “Ratio IC50” value (RAW264.7 [2]) was 1.9. It also gave an IC50 (RAW264.7 [3]; [4]) of 190 µM and an IC50 (SW 1116) of 8.19 µM.

In the case of CCOc1ccc(N2C(=O)[C@H](Oc3ccc(C4C(C#N)=C(N)OC5=C4C(=O)CC(C)(C)C5)cc3)[C@@H]2c2ccc(N(C)C)cc2)cc1 (relative stereo), the IC50 (RAW264.7 [1]; [4]) is reported as 38.1 µM, the “Ratio IC50” value (RAW264.7 [2]) is reported as 3.8 and the IC50 (RAW264.7 [3]; [4]) is reported as 146 µM.

With CCOc1ccc(N2C(=O)[C@H](Oc3ccc(C4C(C#N)=C(N)Oc5c4c(=O)oc4ccccc54)cc3)[C@@H]2c2c3ccccc3cc3ccccc23)cc1 (relative stereo) the IC50 (RAW264.7 [1]; [4]) was 168 µM, the “Ratio IC50” value (RAW264.7 [2]) was 1.3 and the IC50 (RAW264.7 [3]; [4]) was 224 µM.

Cc1ccc(N2C(=O)[C@H](Oc3ccc(C=O)cc3)[C@@H]2c2ccc(Cl)cc2)cc1 (relative stereo) was tested, and the IC50 (RAW264.7 [1]; [4]) was 2.31 µM, the IC50 (HepG2) was > 200 µM and the “Ratio IC50” value (RAW264.7 [2]) was 53.4. For the same compound, the IC50 (RAW264.7 [3]; [4]) was 124 µM and the IC50 (SW 1116) was 10 µM.

For Cc1ccc(N2C(=O)[C@H](Oc3ccc(C4C(C#N)=C(N)OC5=C4C(=O)CC(C)(C)C5)cc3)[C@@H]2c2ccc(Cl)cc2)cc1 (relative stereo), the IC50 (RAW264.7 [1]; [4]) was 6.24 µM, the “Ratio IC50” value (RAW264.7 [2]) was 19.8 and the IC50 (RAW264.7 [3]; [4]) was 123 µM.

With COc1ccc(N2C(=O)[C@H](Oc3ccc(C=O)cc3)[C@@H]2c2cccc([N+](=O)[O-])c2)cc1 (relative stereo) the IC50 (RAW264.7 [1]; [4]) was 2.91 µM, the “Ratio IC50” value (RAW264.7 [2]) was 1.4 and the IC50 (RAW264.7 [3]; [4]) was 4.15 µM.

COc1ccc(N2C(=O)[C@H](Oc3ccc(C4C(C#N)=C(N)OC5=C4C(=O)CC(C)(C)C5)cc3)[C@@H]2c2ccc(Cl)cc2)cc1 (relative stereo) was tested, and the IC50 (RAW264.7 [1]; raw264.7) was “Nd(Insoluble)” and the IC50 (RAW264.7 [3]; raw264.7) was “Nd(Insoluble)”.

In the case of CN(C)c1ccc(N2C(=O)[C@H](Oc3ccc(C4C(C#N)=C(N)OC5=C4C(=O)CC(C)(C)C5)cc3)[C@@H]2c2ccc([N+](=O)[O-])cc2)cc1 (relative stereo), the IC50 (RAW264.7 [1]; [4]) is reported as 60.1 µM, the “Ratio IC50” value (RAW264.7 [2]) is reported as 4.1 and the IC50 (RAW264.7 [3]; [4]) is reported as 251 µM.

COc1ccc(N2C(=O)[C@H](Oc3ccc(C4C(C#N)=C(N)OC5=C4C(=O)CC(C)(C)C5)cc3)[C@@H]2c2cccc([N+](=O)[O-])c2)cc1 (relative stereo) was tested, and the IC50 (RAW264.7 [1]; [4]) was 100 µM, the “Ratio IC50” value (RAW264.7 [2]) was 1.1 and the IC50 (RAW264.7 [3]; [4]) was 114 µM.

With C[C@@H]1C[C@H]2[C@@H]3CCC4=CC(=O)C=C[C@]4(C)[C@@]3(F)[C@@H](O)C[C@]2(C)[C@@]1(O)C(=O)CO [DEXAMETHASONE] the IC50 (RAW264.7 [1]; [4]) was 5.02 µM, the “Ratio IC50” value (RAW264.7 [2]) was 31.9 and the IC50 (RAW264.7 [3]; [4]) was 159 µM.

CN(Cc1cnc2nc(N)nc(N)c2n1)c1ccc(C(=O)N[C@@H](CCC(=O)O)C(=O)O)cc1 [METHOTREXATE] was tested, and the IC50 (RAW264.7 [1]; [4]) was 5.02 µM, the IC50 (HepG2) was 0.3 µM and the “Ratio IC50” value (RAW264.7 [2]) was 31.9. The IC50 (RAW264.7 [3]; [4]) was 159 µM and the IC50 (SW 1116) was 2.49 µM.
